Bioassay records: PubChem BioAssay, The Scripps Research Institute Molecular Screening Center
This is a sample that favours compounds with a hit; in the whole collection about 3.3% have one here.
PRMT1 inh: PRMT1 methyltransferase inhibitors, primary screen, biochemical, fluorescence polarization. Protein arginine N-methyltransferase 1 (Homo sapiens), Q99873. AID 652257, 2013. inhibition, % at 2.79 µM. recombinant PRMT1, activity-based probe fluorescence polarization. 370,000 tested, 1.3% active;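 active = inhibition above about 21% made by adding two undisclosed values, limit read from the data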
TDP2 inh: human TDP2 enzyme inhibitors, primary screen, biochemical, epi absorbance, recombinant enzyme | 370,000 tested, 0.34% active | inhibition, % at 12.8 µM | Tyrosyl-DNA phosphodiesterase 2 (Homo sapiens), O95551 | T5PNP hydrolysis, p-nitrophenol absorbance 415 nm;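 active = inhibition above the mean of all tested compounds plus 3 SD, set per campaign, cut at about 25% in these data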;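 also: 0% = DMSO with enzyme and 100% = buffer with substrate but no TDP2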
Target sequence (O95551 whole entry, looked up): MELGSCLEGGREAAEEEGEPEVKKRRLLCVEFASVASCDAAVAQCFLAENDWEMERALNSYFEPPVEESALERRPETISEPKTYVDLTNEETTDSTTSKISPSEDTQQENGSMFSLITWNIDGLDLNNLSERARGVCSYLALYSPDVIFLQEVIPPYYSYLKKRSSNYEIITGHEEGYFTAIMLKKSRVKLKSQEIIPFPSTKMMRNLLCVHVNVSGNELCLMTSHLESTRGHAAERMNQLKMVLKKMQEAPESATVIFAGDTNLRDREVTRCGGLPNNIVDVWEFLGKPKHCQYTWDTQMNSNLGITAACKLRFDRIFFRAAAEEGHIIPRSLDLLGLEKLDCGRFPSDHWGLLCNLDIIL
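Material: recombinant human TDP2; quantity: TDP2 enzyme at 120 nM final; medium: Tris-HCl pH 7.5 with MgCl2; compound: single concentration, 12.8 µM nominal, with 1% DMSO; incubation: 2 h enzyme incubation at 37 °C; signal: epi absorbance; measure: percent inhibition; benchmarks: high control without enzyme, low control DMSO plus TDP2; repeats: singlicate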
MBD2 DNA inh: inhibitors of MBD2 binding to methylated DNA, primary screen, biochemical, TR-FRET, DNA-binding domain, human; inhibition, % at 4.4 µM; AID 686964, 2013; 370,000 tested, 0.31% active; MBD2 binding to methylated oligonucleotide; in the data active = inhibition above about 13%
LEDGF integ inh: blockers of LEDGF/p75-dependent integrase strand transfer – biochemical, TR-FRET, high throughput, primary screen | AID 743269, 2014 | 370,000 tested, 0.64% active | TR-FRET IN-LEDGF/p75 DNA integration, Eu/Cy5 | inhibition, % at 3.7 µM | HIV-1 integrase (with human LEDGF/p75);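 active = inhibition above the screen-wide mean plus 3 SD, cut at about 13% in these data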;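 also: signal is the Cy5 over europium emission ratio at 671 and 618 nm; 0% = plate median of compound wells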
UHRF1 MBD2 ctr: UHRF1 methylated DNA binding inhibitors, primary screen, counter-screen for MBD2 inhibitor project, biochemical, TR-FRET, human UHRF1, single concentration. E3 ubiquitin-protein ligase UHRF1 (Homo sapiens), Q96T88. UHRF1 binding to methylated oligo. inhibition, % at 4.4 µM. 370,000 tested, 0.75% active;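 also: UHRF1 SRA domain binding a hemimethylated CpG hairpin DNA probe; 0% = median of test compound wells and 100% = reference inhibitor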
SIAE primary: human SIAE inhibitors, primary screen, biochemical, fluorescence polarization, FP-Rh probe, 1536-well HTS | SIAE FP-Rh probe binding | 370,000 tested, 0.69% active | Sialate O-acetylesterase (Homo sapiens), Q9HAT2 | inhibition, % at 9.66 µM;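 active = inhibition above a cutoff: mean of compounds within the control limits plus 3 SD of those, cut at about 17% in these data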;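 also: 0% = plate median of compound wells and 100% = probe without SIAE protein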
PRMT1 confirm: PRMT1 methyltransferase inhibitors, confirmation, biochemical, fluorescence polarization, triplicate; shares compounds with PRMT1 inh; recombinant His-PRMT1, activity-based probe fluorescence polarization; inhibition, % at 2.79 µM; 3,300 tested, 42% active;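 active = mean inhibition across replicates above the hit cutoff derived for the earlier primary screen, cut at about 22% in these data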
UHRF1 ctr MBD2: UHRF1 methylated DNA binding inhibitors, counter-screen for MBD2 inhibitor project, biochemical, TR-FRET, human UHRF1. inhibition, % at 4.4 µM. 1,000 tested, 25% active. UHRF1 binding to methylated oligonucleotide. AID 720530, 2013. shares compounds with MBD2 DNA inh;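 also: UHRF1 SRA domain binding a labeled hemimethylated CpG hairpin DNA; 0% = vehicle only and 100% = reference inhibitor with vehicle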
MBD2 DBD conf: inhibitors of MBD2 binding to methylated DNA, confirmation, biochemical, TR-FRET, DNA-binding domain, human; shares compounds with MBD2 DNA inh; TR-FRET MBD2-DBD binding to methylated oligonucleotide; inhibition, % at 4.4 µM; 1,000 tested, 26% active; AID 720531, 2013; in the data active = inhibition above about 14%
* = called active by the depositor; / = not tested or not shown. Rule as the data show it, unless noted: active = inhibition above about 21%; inactive = the rest.

SMILES | PRMT1 inh | TDP2 inh | MBD2 DNA inh | LEDGF integ inh | UHRF1 MBD2 ctr | SIAE primary | PRMT1 confirm | others
CCN(CC)C(=O)c1sc2nc(-c3cccs3)cc(-c3cccs3)c2c1N | 57* | 8 | 1 | 6 | -4 | -15 | 13
CN(C)c1ccc2nc3c(=O)[nH]c(=O)nc-3n(CC(O)C(O)C(O)CO)c2c1 (stereo not drawn) | 80* | 2 | -24 | 1 | -34 | -278 | 55*
O=C(CSc1cn[nH]n1)Nc1cccc(C(=O)O)c1 | 72* | 4 | 15* | 0 | 0 | 4 | 90* | UHRF1 ctr MBD2=1;MBD2 DBD conf=6
CC(=O)c1cccc(S(=O)(=O)NC2CCCCCC2)c1 | 1 | 0 | 1 | -2 | 8 | 2 | /
CCC(=O)Nc1ccc2c(c1)nc(CCN1CCC(C)CC1)n2C | -1 | 4 | 5 | 0 | -2 | 5 | /
Fc1ccc(-c2n[nH]c(=S)n2N=Cc2cccc(OCc3ccccc3)c2)cc1 | 9 | -6 | 1 | 4 | -1 | -8 | /
Cc1cccc(N2C(=O)CC(N3CCC(c4nc5ccccc5[nH]4)CC3)C2=O)c1 (stereo not drawn) | 47* | -3 | -1 | 0 | 0 | -2 | 3
Cn1cccc1C=NNC(=O)c1cc(-c2ccc(Cl)cc2)n[nH]1 | 25* | 0 | 5 | 1 | -3 | -7 | -7
COCCn1c(N)c(N(Cc2ccccc2)C(=O)c2ccc3ccccc3c2)c(=O)[nH]c1=O | -4 | 10 | 13* | 10 | 26* | 8 | / | UHRF1 ctr MBD2=6;MBD2 DBD conf=2
Cc1ccccc1CNC(=O)C1CCCN(c2ncccn2)C1 (stereo not drawn) | -2 | -3 | -1 | -3 | 2 | 0 | /
O=C(CN1C(=O)/C(=C/c2ccco2)SC1=S)Nc1ccc(C(=O)O)c(O)c1 | 52* | 21 | 20* | 90* | 79* | -22 | 35* | UHRF1 ctr MBD2=26*;MBD2 DBD conf=7
COc1ccc(NC(=O)Cn2c(=O)oc3cc(S(=O)(=O)N4CCCC4)ccc32)c(OC)c1 | 5 | 5 | -5 | -1 | -1 | 2 | /
O=C(COc1ccc(F)c(Cl)c1)N[C@H]1CCCN(CC2CC2)C1 | -9 | 15 | -6 | 0 | 1 | -3 | /
COc1cc(NC(=O)CSc2ccc(-c3ccco3)nn2)cc(OC)c1 | 20 | -5 | 0 | 1 | -3 | 8 | /
O=C(OCC#CCSc1nnc(-c2cccs2)o1)c1ccc(F)cc1 | -1 | -3 | -9 | -1 | -3 | -4 | /
CCOC(=O)COc1c(/C=N\OC)cc(Cl)cc1OC | 0 | -12 | 2 | 1 | 5 | -2 | /
COc1ccccc1NC=C1C(=O)OC(C)(C)OC1=O | 1 | 3 | 7 | 2 | 5 | 5 | /
O=C(O)c1ccc(NC2=C(N3CCOCC3)C(=O)c3ccccc3C2=O)cc1 | -2 | 22 | -6 | 2 | -3 | 0 | /
FC(F)Sc1nc2ccccc2[nH]1 | 3 | 9 | 40* | -3 | 0 | 4 | / | UHRF1 ctr MBD2=9;MBD2 DBD conf=6
COC(=O)C1=C(C)N(Cc2cccc(C(F)(F)F)c2)C(=NCc2cc(OC)c(OC)c(OC)c2)NC1c1ccc(F)cc1 (stereo not drawn) | -2 | -7 | 2 | 0 | 1 | -1 | /
Cc1cnc(CNC(=O)CC2C(=O)NCCN2Cc2ccccc2F)cn1 (stereo not drawn) | 3 | 1 | 2 | 2 | 0 | 1 | /
COC(=O)[C@]12C[C@H](CC(=O)N3CCN(C(=O)c4ccco4)CC3)C(=O)N(CCc3ccc(OC)c(OC)c3)C1=C[C@H](COCc1ccccc1)O[C@@H]2C | -4 | 5 | 0 | 7 | -2 | 17 | /
c1ccc(SC23CC4CC(CC(C4)C2)C3)nc1 | 3 | 0 | 13* | -5 | 1 | -3 | / | UHRF1 ctr MBD2=8;MBD2 DBD conf=3
CCN1C(=O)N/C(=C/c2ccc(C)o2)C1=O | 56* | 11 | -8 | -1 | -2 | 7 | 9
CCCSC1=N/C(=C\C=C\c2ccco2)C(=O)S1 | 48* | 6 | 57* | 69* | 95* | 11 | 12 | UHRF1 ctr MBD2=27*;MBD2 DBD conf=10
SMILES | PRMT1 inh | TDP2 inh | MBD2 DNA inh | LEDGF integ inh | UHRF1 MBD2 ctr | SIAE primary | PRMT1 confirm | others
O=c1nc2c(O)cccn2c2c1c(=O)[nH]c1ccccc12 | 34* | -21 | 23* | 13 | 43* | 3 | 34* | UHRF1 ctr MBD2=25*;MBD2 DBD conf=26*
CN(CC(=O)Nc1ccccc1Cl)C(=O)COC(=O)c1ccc(=O)n(Cc2ccccc2)n1 | 3 | 12 | -4 | 0 | -1 | 4 | /
CC(C)NC(=O)Cn1c(SCC(=O)c2ccc(F)cc2)nc2ccccc21 | 62* | 23 | 14* | 9 | 22* | -1 | 5 | UHRF1 ctr MBD2=6;MBD2 DBD conf=3
CCOC(=O)C1CCN(CC(=O)Nc2c(C(=O)OC)[nH]c3cccc(Cl)c23)CC1 | 2 | -8 | 14* | 2 | -1 | -3 | / | UHRF1 ctr MBD2=3;MBD2 DBD conf=6
CN(C(=O)c1ccccc1OCC(=O)Nc1ccc(Br)cc1)c1ccccc1 | 1 | -6 | -1 | -1 | 0 | -15 | /
COc1ccc(-c2cc(C(=O)N=Nc3c(O)[nH]c4ccccc34)[nH]n2)cc1 | -2 | 0 | -1 | -4 | 0 | 5 | /
COc1ccccc1N1CSC2=C(C#N)C(c3ccc(SC)cc3)CC(=O)N2C1 (stereo not drawn) | 39* | 1 | -3 | 7 | -5 | -17 | 64*
Cc1ccc2sc(C)[n+](CCC(C)S(=O)(=O)[O-])c2c1 (stereo not drawn) | 57* | 1 | 4 | -3 | 4 | -3 | 31*
